Rpn11 inh: Rpn11 (human) deubiquitinase inhibition; O00487; human 26S proteasome, Ub4-pepOG fluorescence polarization; 20S core pre-blocked with epoxomicin; inhibition, % at 20 µM; hit rate 0.59% among 360,000;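 active = inhibition at 20 µM, scaled to each plate's controls, above about 33%, limit read from the data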
Target sequence (O00487 whole entry, looked up): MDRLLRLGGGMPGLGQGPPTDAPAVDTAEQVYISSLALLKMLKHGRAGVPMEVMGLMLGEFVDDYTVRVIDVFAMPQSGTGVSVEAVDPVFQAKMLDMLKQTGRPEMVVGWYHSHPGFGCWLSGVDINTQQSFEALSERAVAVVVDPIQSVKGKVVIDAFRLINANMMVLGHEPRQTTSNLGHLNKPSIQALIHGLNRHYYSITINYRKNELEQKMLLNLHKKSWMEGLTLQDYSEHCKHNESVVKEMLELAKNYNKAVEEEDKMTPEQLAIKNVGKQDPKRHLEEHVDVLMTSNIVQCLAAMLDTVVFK
SUMO1 PPI mod: modulators of human SUMO1-mediated protein-protein interactions; P63165; SUMO1 binding to a labelled peptide, TR-FRET, 1 h; inhibition, % at 20 µM; hit rate 0.33% among 360,000; AID 602429; in the data active = inhibition above about 37%
Target sequence (P63165 whole entry, looked up): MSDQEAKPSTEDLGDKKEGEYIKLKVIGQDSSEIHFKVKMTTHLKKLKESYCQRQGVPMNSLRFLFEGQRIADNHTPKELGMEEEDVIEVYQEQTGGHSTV
CSN inh: CSN deneddylation inhibition. Purified CSN, SCF-Nedd8-OG deneddylation, fluorescence polarization. inhibition, % at 12.5 µM. hit rate 0.38% among 360,000. AID 651999;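 active = pattern-corrected inhibition above about 35%, with an unprinted fluorescence ratio check between 0.5 and 1.5, limit read from the data, passing the limit was not always enough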;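 note: 0% = enzyme with substrate and 100% = substrate without enzyme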
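Assay system: Purified human Csn5 enzyme expressed in HEK293T cells | Amount: Enzyme 0.24 nM | Measured by: Fluorescence polarization readout | Medium: Tris/NaCl/DTT buffer, pH 7.5 | Compound dosing: One concentration, 12.5 µM, 0.25% DMSO | Times: 90 min incubation of compound, enzyme and substrate at room temperature | Control set: no-enzyme wells high, enzyme-with-substrate wells low | Read-out: % inhibition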
SKN-1 inh: C. elegans SKN-1 inhibition; inhibition, % at 21.8 µM; AID 624304; hit rate 0.49% among 360,000; C. elegans VP596 Pgst-4::GFP/RFP ratio, acrylamide-induced, 24 h;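 active = interference check ratio from 0.5 to 1.5 plus GFP to RFP signal ratio inhibition reaching or exceeding a fixed threshold, cut at about 30% in these data, passing the limit was not always enough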
MT1-MMP act inh: blocks activation of human MT1-MMP | P50281 | HT1080 RFP-PRO-GFP cells, GFP/RFP ratio fluorescence, overnight; percent of plate control window, DMSO zero | GFP/RFP ratio change, % at 20 µM | hit rate 0.061% among 360,000 | AID 651647;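 active = GFP/RFP ratio change of at least 30% with cell ATP level not reduced by more than half and red fluorescence within 50% of control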
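Read-out: GFP/RFP fluorescence ratio; Test system: RFP-PRO-GFP reporter HT1080 cells; Compound dosing: single-point 20 µM compound, 1% DMSO; Times: overnight compound exposure at 37 °C.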
DNMT1 inh: inhibitors of human DNMT1 | DNMT1 molecular beacon, Hinp1I cleavage, fluorescence | inhibition (reported as % activation of signal), % at 10 µM | hit rate 0.83% among 360,000 | AID 588458; in the data active = inhibition above about 50%
DNMT1 interf DR: counter-screen for DNMT1 inhibitors: spectral interference, dose response; shares compounds with DNMT1 inh; molecular beacon fluorescence; IC50, µM; 200 tested, under 10 active; call rule not given here
DNMT1 confirm: DNMT1 inhibition confirmation, single concentration. shares compounds with DNMT1 inh. DNMT1 molecular beacon HinP1I cleavage, fluorescence. inhibition, % at 10 µM. hit rate 8% among 2,300. AID 602385;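 active = average inhibition of at least 30% in the single-concentration confirmation test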
DNMT1 interf: beacon fluorescence artifact counter-screen. shares compounds with DNMT1 inh. DNMT1 molecular beacon spectral interference counterscreen, fluorescence 485/520. activation (fluorescence interference), % at 10 µM. hit rate 1% among 2,300;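 active = activation of at least 30% at 10 µM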;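 note: DNMT1 catalytic domain with a HinP1I cleavage step and a FAM/dabcyl DNA beacon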
* marks the source's active call; other numbers are inactive results; x = not tested or not shown; ! = a repeat was not active. Only some compounds are listed: those with a hit (about 2.3% of all), similar ones and a draw of the others.

SMILES	Rpn11 inh	SUMO1 PPI mod	CSN inh	SKN-1 inh	MT1-MMP act inh	DNMT1 inh	DNMT1 confirm	DNMT1 interf	others
O=c1oc(Nc2cccc(F)c2)nc2ccccc12	-2	6	2	15	4	0	x	x
N#Cc1c(C(F)(F)F)cc(-c2ccco2)nc1SCc1ccccn1	x	-12	9	1	-341	-2	x	x
COc1ccc(C2C(C(=O)c3ccccc3)=C(C)Nc3nc4ccccc4n32)cc1OC (stereo not drawn)	2	1	5	-3	0	59*	0	1
Clc1cccc(Cc2c(-c3ccco3)nc3ccc(Br)cn23)c1	22	5	28	-3	-4	68*	19	2
COc1ccc(-c2nc(-c3ccc(Br)o3)no2)cc1	-9	3	4	-9	3	8	x	x
CNC(=O)CSc1nnc(SCCC(=O)O)s1	-10	5	-6	-12	0	73*	0	1
N#C/C(=C\c1cn(-c2ccccc2)nc1-c1ccccc1)S(=O)(=O)c1ccccc1	1	-2	8	2	0	12	x	x
O=C1NC(=S)N/C1=C/c1cc2c(cc1[N+](=O)[O-])OCO2	-14	55*	5	14	-12	60*	30*	-12	DNMT1 interf DR=>99
N=C1/C(=C/c2ccc(Br)o2)C(=O)N=C2SC(CC(=O)N3CCCC3)=NN12	-5	57*	33	26	13	66*	20	1
CCCCCCN1CCN(C2CN(C3CCCCC3)S(=O)(=O)C2)CC1 (stereo not drawn)	-3	5	-8	3	6	0	x	x
COc1ccc2c(c1)c1c(c(=O)n(-c3ccc(C)cc3)c(=O)n1CC(=O)NCC1CCCO1)n2C (stereo not drawn)	-1	-17	-2	14	-1	98*	2	2
O=C1NC[C@H](Cc2ccccc2)N(C[C@@H]2CCCN2C[C@H](Cc2ccc(O)cc2)N2C[C@H](Cc3ccccc3)N(CCc3ccccc3)C(=O)C2=O)C1=O	x	4	3	3	-5	x	x	x
O=C(Nc1cc(Cl)ccc1Cl)c1noc2c1CCCC2	-2	1	-1	-13	5	4	x	x
CN(C)C(CNC(=O)C1CCN(S(=O)(=O)c2ccccc2)CC1)c1ccccc1 (stereo not drawn)	4	2	1	3	0	88*	5	7
C=CCC1NS(=O)(=O)OCC1C(C)C (stereo not drawn)	1	3	-1	10	1	50*	1	1
CCN(CC)CCn1c2ccccc2c2cnc(N)c(C#N)c21	-2	1	-4	-2	-6	61*	38*	3	DNMT1 interf DR=>99
COCCCn1cc(CN2CC(N3CCN(CCO)CC3)CS2(=O)=O)nn1 (stereo not drawn)	x	0	-3	9	1	x	x	x
CN(C)S(=O)(=O)c1ccc(N2CCCC2)c(C(=O)NNC(=O)COc2ccc(Cl)cc2)c1	31	3	9	14	-2	-3	x	x
COc1ccc(Cc2c(-c3ccccc3)nc3ccc(Br)cn23)c(C)c1	30	6	11	10	-4	45	x	x
CCc1c(-c2ccc(OC)cc2)ncn1Cc1cccc(-c2ccccc2)c1	x	6	3	0	10	x	x	x
COc1ccccc1NCCC(=O)OCC(=O)NCc1ccco1	-24	5	12	7	-5	51*	17	-2
O=C(COC(=O)c1cccc(Br)c1)NCc1ccco1	-32	7	-1	13	-4	87*	2	4
O=C(Nc1ccc(Br)cn1)c1cccc(-c2cc3ccccc3oc2=O)c1	3	-3	-8	-5	0	64*	1	-4
O=C(N/N=C/c1ccc([N+](=O)[O-])o1)c1cc2c(ccc3ccccc32)o1	x	2	126	-12	-9	85*	8	-9
CN1C2=CC=CC=CC2=[N+](C)C12C([N+](=O)[O-])=CC(=[N+]([O-])[O-])C=C2[N+](=O)[O-] (stereo not drawn)	-8	-13	0	0	24	-8	x	x
SMILES	Rpn11 inh	SUMO1 PPI mod	CSN inh	SKN-1 inh	MT1-MMP act inh	DNMT1 inh	DNMT1 confirm	DNMT1 interf	others
CC(=O)Nc1ccc(NC(=O)C2CCCN2C(=O)Nc2ccccc2[N+](=O)[O-])cc1 (stereo not drawn)	-38	-24	5	3	15	80*	2	6
O=c1c(/C=N/Nc2ccccc2)c(Sc2nnnn2-c2ccccc2)nc2ccccn12	x	-22	45	36*	-150	-5	x	x
Cc1ccccc1NC(=O)COC(=O)/C=C/c1cn(-c2ccccc2)nc1-c1cccnc1	11	1	5	-9	-2	52*	1	-4
Cc1ccccc1C1NC(=O)c2ccccc2O1 (stereo not drawn)	-5	6	-2	5	5	75*	4	5
COc1ccc(NC(=O)/C(C#N)=C/c2cc(C)n(-c3ccc(N4CCOCC4)c([N+](=O)[O-])c3)c2C)cc1	-8	-2	-1	9	22	-7	x	x
NC(=O)CC(NC(=O)Cc1cccc2ccccc12)c1ccc(NC2CCCCCCC2)c([N+](=O)[O-])c1 (stereo not drawn)	15	0	4	-3	-1	60*	1	6
O=C(OCc1ccccc1)N1CCC2CC1c1ccc(N3CCNCC3)cc12 (stereo not drawn)	5	-2	2	-8	-3	2	x	x
COc1ccc(NC(=O)C2(C)Cc3c(-c4cccc(C(F)(F)F)c4)ccnc3O2)cc1OC (stereo not drawn)	-2	9	5	1	-4	-7	x	x
COCCNC(=O)c1cc2c(c(-c3cccc(-c4cc5ccccc5o4)c3)n1)[C@@H](CCO)N(S(=O)C(C)(C)C)C2 (stereo partly drawn)	21	1	5	9	0	-44	x	x
O=C1NC[C@@H](CCCCN2C[C@H](Cc3ccc(O)cc3)N(CCc3ccc(O)cc3)C(=O)C2=O)N(Cc2ccccc2)C1=O	x	7	-4	7	5	x	x	x
O=c1c2ccccc2cnn1CCOc1cccc(Br)c1	-4	9	-7	14	-2	1	x	x
N#Cc1ccc(-c2nc3c4ccccc4ccn3c2Cc2cccc(Cl)c2)cc1	23	-6	3	3	0	-15	x	x
COCCn1c(SCC(=O)Nc2ccc3c(c2)OCCO3)nnc1C(C)C	-1	0	-1	5	2	0	x	x

Screening results deposited in PubChem BioAssay by Sanford-Burnham Center for Chemical Genomics.
